Published values gathered from unrelated publications.
Protocols differ between the studies behind these lines.
Target: cGMP-dependent protein kinase 2 (PRKG2, Homo sapiens, UniProt Q13237)

CN1CC(Oc2cnc(C#N)cc2-c2ccn3nc(NC(=O)C4CC4)cc3c2)C1 — inhibition (enzyme activity, inhibitor; 1 µM): 1%
CC(C)(C)c1nc(-c2cccc(NS(=O)(=O)c3c(F)cccc3F)c2F)c(-c2ccnc(N)n2)s1 — remaining activity (enzyme activity, inhibitor, radiometric; 1 µM): 102%
CN([C@@H]1CCc2c(CC(=O)O)c3ccccc3n2C1)S(=O)(=O)c1ccc(F)cc1 — remaining binding (cell-free assay, competition with immobilised ligand; 1 µM): 100%
C=CC(=O)Nc1cc(Nc2nccc(Nc3cc(Cl)c(F)cc3C(C)(C)O)n2)c(OC)cc1N1CC[C@@H](N(C)C)C1 — inhibition (enzyme activity, inhibitor; 1 µM): -8%
COc1cccc(CNC(=O)c2nc3scc(COCc4ccc(C(=O)O)cc4)c3c(=O)[nH]2)c1 — remaining binding (cell-free assay, competition with immobilised ligand; 1 µM): 100%
COc1cc(Cl)c(C(=O)N[C@@H](CN[C@H]2CC[C@@H](N)CC2)Cc2ccc(C#N)cc2)cc1-c1ccc(CN[C@H](C)c2ccc(C)cc2)o1 — remaining activity (enzyme activity, inhibitor; 1 µM): 98%
COc1cc2ncnc(Nc3ccc(Oc4ccccc4)c(C)c3C)c2cc1OC — inhibition (enzyme activity, inhibitor; 1 µM): 2%
Cc1sc(C(=O)NC2COC2)cc1-n1cc(NC(=O)Nc2c(F)cccc2Cl)cn1 — remaining activity (enzyme activity, inhibitor; 10 µM): 100%
CO[C@H]1CC[C@H](CNc2ccc(S(=O)(=O)NC(=O)c3ccc(N4CCN(CC5=C(c6ccc(Cl)cc6)CC(C)(C)CC5)CC4)cc3Oc3cnc4[nH]ccc4c3)cc2[N+](=O)[O-])CC1 — remaining binding (cell-free assay, competition with immobilised ligand; 1 µM): 90%
Cc1ccc(C(=O)Nc2ccc(CN3CCN(C)CC3)c(C(F)(F)F)c2)cc1C#Cc1cnc2cccnn12 — remaining activity (enzyme activity, inhibitor; 23.5 nM): 82%
O=C(NCCCC1CCCCC1)c1ccc(CNC(=O)c2cnn(-c3ccccc3)c2C(F)(F)F)cc1 — remaining binding (cell-free assay, competition with immobilised ligand; 0.1 µM): 89%
Cn1cnc(Br)c1C1=CN(c2ncnc3[nH]cnc23)CCS1 — inhibition (enzyme activity, inhibitor, radiometric; 50 nM): 43.1%
Nc1nc(Nc2ccc(S(N)(=O)=O)cc2)nn1C(=O)c1c(F)cccc1F — remaining signal (cell-free assay; 0.5 µM): 92.2%
Nc1ncnc2occ(-c3ccc(NC(=O)Nc4cc(C(F)(F)F)ccc4F)cc3)c12 — remaining signal (cell-free assay, inhibitor; 20 µM): 76%
Cc1ccc(NC(=O)c2ccc(CN3CCN(C)CC3)cc2)cc1Nc1nc(-c2cccnc2)cs1 — remaining signal (cell-free assay; 0.5 µM): 95.4%
C[C@H](c1cccc(C#N)c1)n1cc(Cl)cc(C(N)=O)c1=N — remaining binding (cell-free assay, competition with immobilised ligand; 1 µM): 97%
O=C1NC(=O)c2cc(Nc3ccc(F)cc3)c(Nc3ccc(F)cc3)cc21 — remaining signal (cell-free assay; 0.5 µM): 83.3%
CN(C)C1CCN(CC#Cc2nn(C3CCCC3)c3nc(NCc4ccccc4)ncc23)C1 (stereo not drawn) — inhibition (enzyme activity, inhibitor, FRET; 1 µM): 6%
